Measurements published in ChEMBL document CHEMBL5724801, “EUbOPEN Chemogenomics Library - Multiplex” (2024).
Values joined by “and” are separate entries in the source; they are usually repeats but may differ in a detail not shown here. Equal entries are not always repeated.

Test system: Fibroblast
Assay: Multiplex assay against human fibroblast
Format: toxicity, cell-based
Method in brief: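 On a CQ1 microscope at 37°C and 5% CO2, live cells were imaged after compound addition. They had been stained at seeding with Hoechst33342, BioTracker Green Microtubule Cytoskeleton Dye, MitoTracker Red and Annexin V Alexa Fluor 680. CellPathfinder machine-learning gating assigned cells to Hoechst high-intensity objects or normal cells, normal cells to healthy, pyknosed or fragmented nuclei, and pyknosed cells to mitotic or apoptotic. Tubulin, mitochondrial-mass and membrane-permeability phenotypes are per cents of healthy-nucleus cells.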

[1] = 12 h, 1 µM, compound concentration 1 uM
[2] = 12 h, 10 µM, compound concentration 10 uM
[3] = 24 h, 1 µM, compound concentration 1 uM
[4] = 24 h, 10 µM, compound concentration 10 uM
[5] = 48 h, 1 µM, compound concentration 1 uM
[6] = 48 h, 10 µM, compound concentration 10 uM

Compound: Cl.O=S(=O)(c1cccc2c(I)cccc12)N1CCCNCC1
- Population Apoptotic (%) [1]: 20.93% and 13.51%
- Population Fragmented Nuclei (%) [1]: 13.23% and 4.19%
- Population Healthy Nuclei (%) [1]: 64.02% and 76.44%
- Population Hoechst High Intensity Objects (%) [1]: 0%
- Population Membrane Permeable-Phenotype (%) [1]: 4.96% and 4.79%
- Population Mitochondria Different-Phenotype (%) [1]: 9.92% and 6.85%
- Population Mitotic Cells (%) [1]: 79.07% and 86.49%
- Population Normal (%) [1]: 100%
- Population Pyknosed Nuclei (%) [1]: 22.75% and 19.37%
- Population Tubulin-Different-Phenotype (%) [1]: 14.88% and 28.08%
- Total Cell Count [1]: 189 and 191
- Population Fragmented Nuclei (%) [2]: 9.25% and 6.27%
- Population Healthy Nuclei (%) [2]: 60.69% and 61.18%
- Population Hoechst High Intensity Objects (%) [2]: 0%
- Population Membrane Permeable-Phenotype (%) [2]: 5.71% and 3.85%
- Population Mitochondria Different-Phenotype (%) [2]: 15.24% and 15.38%
- Population Mitotic Cells (%) [2]: 94.23% and 67.47%
- Population Normal (%) [2]: 100%
- Population Pyknosed Nuclei (%) [2]: 30.06% and 32.55%
- Population Tubulin-Different-Phenotype (%) [2]: 25.71% and 55.13%
- Total Cell Count [2]: 173 and 255
- Population Apoptotic (%) [3]: 7.89% and 13.64%
- Population Fragmented Nuclei (%) [3]: 8.84% and 7.04%
- Population Healthy Nuclei (%) [3]: 73.49% and 81.91%
- Population Hoechst High Intensity Objects (%) [3]: 0%
- Population Membrane Permeable-Phenotype (%) [3]: 4.43% and 3.07%
- Population Mitochondria Different-Phenotype (%) [3]: 6.33% and 6.13%
- Population Mitotic Cells (%) [3]: 92.11% and 86.36%
- Population Normal (%) [3]: 100%
- Population Pyknosed Nuclei (%) [3]: 17.67% and 11.06%
- Population Tubulin-Different-Phenotype (%) [3]: 16.46% and 28.22%
- Total Cell Count [3]: 215 and 199
- Population Apoptotic (%) [4]: 11.9% and 25.45%
- Population Fragmented Nuclei (%) [4]: 8.42% and 3.61%
- Population Healthy Nuclei (%) [4]: 69.47% and 76.53%
- Population Hoechst High Intensity Objects (%) [4]: 0%
- Population Membrane Permeable-Phenotype (%) [4]: 3.79% and 5.66%
- Population Mitochondria Different-Phenotype (%) [4]: 9.85% and 15.57%
- Population Mitotic Cells (%) [4]: 88.1% and 74.55%
- Population Normal (%) [4]: 100%
- Population Pyknosed Nuclei (%) [4]: 22.11% and 19.86%
- Population Tubulin-Different-Phenotype (%) [4]: 34.85% and 63.21%
- Total Cell Count [4]: 190 and 277
- Population Apoptotic (%) [5]: 25% and 33.33%
- Population Fragmented Nuclei (%) [5]: 8.44% and 10.78%
- Population Healthy Nuclei (%) [5]: 86.5% and 83.33%
- Population Hoechst High Intensity Objects (%) [5]: 0%
- Population Membrane Permeable-Phenotype (%) [5]: 1.46% and 7.06%
- Population Mitotic Cells (%) [5]: 75% and 66.67%
- Population Normal (%) [5]: 100%
- Population Pyknosed Nuclei (%) [5]: 5.06% and 5.88%
- Total Cell Count [5]: 237 and 204
- Population Apoptotic (%) [6]: 25% and 50%
- Population Healthy Nuclei (%) [6]: 74.48% and 87.96%
- Population Hoechst High Intensity Objects (%) [6]: 0%
- Population Membrane Permeable-Phenotype (%) [6]: 0.56% and 9.13%
- Population Mitochondria Different-Phenotype (%) [6]: 10.11% and 9.51%
- Population Mitotic Cells (%) [6]: 75% and 50%
- Population Normal (%) [6]: 100%
- Population Pyknosed Nuclei (%) [6]: 8.37% and 7.36%
- Population Tubulin-Different-Phenotype (%) [6]: 19.1% and 53.99%
- Total Cell Count [6]: 239 and 299

Compound: CC(/C=C1\SC(=S)N(CCCC(=O)Nc2ccc(C(=O)O)c(O)c2)C1=O)=C\c1ccccc1
- Population Apoptotic (%) [1]: 50% and 33%
- Population Fragmented Nuclei (%) [1]: 14% and 19%
- Population Healthy Nuclei (%) [1]: 71% and 60%
- Population Hoechst High Intensity Objects (%) [1]: 2% and 3%
- Population Membrane Permeable-Phenotype (%) [1]: 0% and 13%
- Population Mitochondria Different-Phenotype (%) [1]: 2% and 9%
- Population Mitotic Cells (%) [1]: 50% and 66%
- Population Normal (%) [1]: 97% and 96%
- Population Pyknosed Nuclei (%) [1]: 13% and 19%
- Population Tubulin-Different-Phenotype (%) [1]: 28% and 54%
- Total Cell Count [1]: 206 and 157
- Population Apoptotic (%) [2]: 56% and 40%
- Population Fragmented Nuclei (%) [2]: 15% and 19%
- Population Healthy Nuclei (%) [2]: 70% and 48%
- Population Hoechst High Intensity Objects (%) [2]: 2% and 4%
- Population Membrane Permeable-Phenotype (%) [2]: 0% and 8%
- Population Mitochondria Different-Phenotype (%) [2]: 5%
- Population Mitotic Cells (%) [2]: 43% and 59%
- Population Normal (%) [2]: 97% and 95%
- Population Pyknosed Nuclei (%) [2]: 13% and 31%
- Population Tubulin-Different-Phenotype (%) [2]: 44% and 54%
- Total Cell Count [2]: 123 and 122
- Population Apoptotic (%) [3]: 54% and 33%
- Population Fragmented Nuclei (%) [3]: 17%
- Population Healthy Nuclei (%) [3]: 72% and 63%
- Population Hoechst High Intensity Objects (%) [3]: 1% and 2%
- Population Membrane Permeable-Phenotype (%) [3]: 2% and 5%
- Population Mitochondria Different-Phenotype (%) [3]: 4% and 12%
- Population Mitotic Cells (%) [3]: 45% and 66%
- Population Normal (%) [3]: 98% and 97%
- Population Pyknosed Nuclei (%) [3]: 10% and 19%
- Population Tubulin-Different-Phenotype (%) [3]: 25% and 44%
- Total Cell Count [3]: 208 and 144
- Population Apoptotic (%) [4]: 66% and 53%
- Population Fragmented Nuclei (%) [4]: 11% and 20%
- Population Healthy Nuclei (%) [4]: 81% and 53%
- Population Hoechst High Intensity Objects (%) [4]: 0% and 4%
- Population Membrane Permeable-Phenotype (%) [4]: 0% and 11%
- Population Mitochondria Different-Phenotype (%) [4]: 4%
- Population Mitotic Cells (%) [4]: 33% and 46%
- Population Normal (%) [4]: 99% and 95%
- Population Tubulin-Different-Phenotype (%) [4]: 25% and 70%
- Total Cell Count [4]: 119 and 120
- Population Apoptotic (%) [5]: 78% and 45%
- Population Fragmented Nuclei (%) [5]: 24% and 29%
- Population Healthy Nuclei (%) [5]: 66% and 56%
- Population Hoechst High Intensity Objects (%) [5]: 3% and 1%
- Population Membrane Permeable-Phenotype (%) [5]: 1% and 7%
- Population Mitochondria Different-Phenotype (%) [5]: 2% and 6%
- Population Mitotic Cells (%) [5]: 21% and 54%
- Population Normal (%) [5]: 96% and 98%
- Population Pyknosed Nuclei (%) [5]: 9% and 14%
- Population Tubulin-Different-Phenotype (%) [5]: 31% and 44%
- Total Cell Count [5]: 216 and 159
- Population Apoptotic (%) [6]: 46% and 59%
- Population Fragmented Nuclei (%) [6]: 18% and 34%
- Population Healthy Nuclei (%) [6]: 69% and 46%
- Population Hoechst High Intensity Objects (%) [6]: 0% and 3%
- Population Membrane Permeable-Phenotype (%) [6]: 0% and 5%
- Population Mitochondria Different-Phenotype (%) [6]: 1% and 5%
- Population Mitotic Cells (%) [6]: 53% and 40%
- Population Normal (%) [6]: 100% and 96%
- Population Pyknosed Nuclei (%) [6]: 12% and 19%
- Population Tubulin-Different-Phenotype (%) [6]: 33% and 58%
- Total Cell Count [6]: 124 and 118

Compound: Cc1sc2c(c1C)C(c1ccc(Cl)cc1)=N[C@@H](CC(=O)NCCCCCCCCNC(=O)COc1cccc3c1C(=O)N(C1CCC(=O)NC1=O)C3=O)c1nnc(C)n1-2 (some centres undefined)
- Population Apoptotic (%) [1]: 57% and 42%
- Population Healthy Nuclei (%) [1]: 72% and 34%
- Population Hoechst High Intensity Objects (%) [1]: 3% and 6%
- Population Mitotic Cells (%) [1]: 42% and 57%
- Population Normal (%) [1]: 96% and 93%
- Population Pyknosed Nuclei (%) [1]: 16% and 31%
- Population Tubulin-Different-Phenotype (%) [1]: 25% and 66%
- Total Cell Count [1]: 118 and 94
- Population Apoptotic (%) [2]: 54% and 44%
- Population Fragmented Nuclei (%) [2]: 13% and 27%
- Population Healthy Nuclei (%) [2]: 56% and 27%
- Population Hoechst High Intensity Objects (%) [2]: 11% and 17%
- Population Membrane Permeable-Phenotype (%) [2]: 1% and 7%
- Population Mitochondria Different-Phenotype (%) [2]: 19% and 26%
- Population Mitotic Cells (%) [2]: 45% and 55%
- Population Normal (%) [2]: 88% and 82%
- Population Pyknosed Nuclei (%) [2]: 30% and 45%
- Population Tubulin-Different-Phenotype (%) [2]: 50% and 69%
- Total Cell Count [2]: 171 and 115
- Population Apoptotic (%) [3]: 56% and 65%
- Population Fragmented Nuclei (%) [3]: 20% and 41%
- Population Healthy Nuclei (%) [3]: 53% and 32%
- Population Hoechst High Intensity Objects (%) [3]: 10% and 3%
- Population Mitotic Cells (%) [3]: 44% and 35%
- Population Normal (%) [3]: 89% and 96%
- Population Pyknosed Nuclei (%) [3]: 26% and 25%
- Population Tubulin-Different-Phenotype (%) [3]: 25% and 72%
- Total Cell Count [3]: 107 and 80
- Population Apoptotic (%) [4]: 67% and 44%
- Population Fragmented Nuclei (%) [4]: 20% and 25%
- Population Healthy Nuclei (%) [4]: 38% and 32%
- Population Hoechst High Intensity Objects (%) [4]: 13% and 12%
- Population Mitochondria Different-Phenotype (%) [4]: 9% and 20%
- Population Mitotic Cells (%) [4]: 32% and 55%
- Population Normal (%) [4]: 86% and 87%
- Population Pyknosed Nuclei (%) [4]: 41% and 42%
- Population Tubulin-Different-Phenotype (%) [4]: 47% and 68%
- Total Cell Count [4]: 154 and 103
- Population Apoptotic (%) [5]: 88% and 93%
- Population Fragmented Nuclei (%) [5]: 41% and 42%
- Population Healthy Nuclei (%) [5]: 24% and 37%
- Population Mitochondria Different-Phenotype (%) [5]: 0% and 20%
- Population Mitotic Cells (%) [5]: 12% and 6%
- Population Normal (%) [5]: 72% and 91%
- Population Pyknosed Nuclei (%) [5]: 33% and 20%
- Population Tubulin-Different-Phenotype (%) [5]: 33% and 82%
- Total Cell Count [5]: 102 and 85
- Population Apoptotic (%) [6]: 86% and 57%
- Population Fragmented Nuclei (%) [6]: 40% and 38%
- Population Healthy Nuclei (%) [6]: 20% and 38%
- Population Hoechst High Intensity Objects (%) [6]: 38% and 15%
- Population Membrane Permeable-Phenotype (%) [6]: 5% and 14%
- Population Mitochondria Different-Phenotype (%) [6]: 10% and 14%
- Population Normal (%) [6]: 61% and 84%
- Population Pyknosed Nuclei (%) [6]: 38% and 23%
- Population Tubulin-Different-Phenotype (%) [6]: 55% and 80%
- Total Cell Count [6]: 156 and 108
